The test system of series [1] is Pseudomonas aeruginosa. Kind of series: Induction of inner membrane permeabilization of Pseudomonas aeruginosa ATCC 27853 after 15 mins by propidium iodide staining-based fluorescence assay. It is filed as functional. The gist of the method:
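Mid-log P. aeruginosa (OD620 ~0.4–0.5, grown in CA-MHB at 37 °C, 130 rpm) was adjusted to OD600 0.05. A 3 mM propidium iodide stock was diluted 10^3-fold in the suspension. Compounds in HEPES were added at final 1–10 μM. Fluorescence (ex 540/em 610 nm) was read at 25 °C after 15 min stabilization. Values were normalized to 150 μM CTAB (100%) and imipenem (0%).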

The test system of series [2] is Pseudomonas aeruginosa. Kind of series: Induction of inner membrane permeabilization of Pseudomonas aeruginosa ATCC 27853 at 5 uM after 15 mins by propidium iodide staining-based fluorescence assay relative to control. It is filed as functional. The gist of the method: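 P. aeruginosa ATCC 27853 from TSA colony, overnight in MHB-CA at 37 °C with shaking, diluted 100-fold and grown 4 h to mid-log (OD620 ~0.4–0.5). Suspension (OD600 0.05) with PI (3 mM stock diluted 10^3-fold) plus compound in HEPES (1–10 μM final). Fluorescence ex 540/em 610 nm at 25 °C after 15 min; normalized to CTAB 150 μM (100%) and imipenem (0%).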

In series [3] the test system is Staphylococcus aureus. Description: Antibacterial activity against Staphylococcus aureus ATCC 25923 by microdilution method. In kind it is functional. The gist of the method: (§1)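 Broth microdilution per CLSI in cation-adjusted Mueller–Hinton broth. Strains were grown overnight at 37 °C on trypticase soy agar, and a fresh culture was used. Starting inoculum was 10^6 cells.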
A general note: In broth dilution the organism is exposed to a series of concentrations in liquid medium.

The subject of series [4] is Staphylococcus aureus. Kind of series: Antibacterial activity against NorA expressing Staphylococcus aureus 1 by microdilution method.
Series [5] deals with Staphylococcus aureus. Kind of series: Antibacterial activity against healthcare-acquired methicillin-resistant Staphylococcus aureus ATCC 33592 by microdilution method. In kind it is functional. The gist of the method:
as §1

The subject of series [6] is Pseudomonas aeruginosa. Description: Antibacterial activity against Pseudomonas aeruginosa ATCC 27853 by microdilution method. In kind it is functional. The gist of the method:
(§2)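 Strains grown overnight at 37 °C on trypticase soy agar; MIC by broth microdilution from fresh culture in cation-adjusted Mueller–Hinton broth, starting inoculum 10^6 cells, following CLSI recommendations.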

In series [7] the test system is Pseudomonas aeruginosa. Kind of series: Antibacterial activity against AAC6'-2A expressing Pseudomonas aeruginosa F03 by microdilution method. In kind it is functional. The gist of the method:
as §2

In series [8] the test system is Pseudomonas aeruginosa. Kind of series: Antibacterial activity against MexXY expressing Pseudomonas aeruginosa PA22 by microdilution method. In kind it is functional. The gist of the method: as §2
Series [9] deals with Pseudomonas aeruginosa. Description: Antibacterial activity against triABC deficient Pseudomonas aeruginosa PA406 by microdilution method. It is filed as functional. The gist of the method: as §2
Series [10] relates to Acinetobacter lwoffii. Description: Antibacterial activity against Acinetobacter lwoffii ATCC 17925 by microdilution method. In kind it is functional. The gist of the method:
as §2

In series [11] the test system is Acinetobacter lwoffii. Kind of series: Antibacterial activity against APH3'-VIA expressing Acinetobacter lwoffii AI.88-483 by microdilution method. In kind it is functional. The gist of the method:
as §2

Series [12] has as its system Escherichia coli. Description: Antibacterial activity against AAC6'-IB expressing Escherichia coli PAZ505H8101 by microdilution method. In kind it is functional. The gist of the method: as §2
Series [13] has as its system Escherichia coli. Kind of series: Antibacterial activity against ANT2''-IA expressing Escherichia coli L8058.1 by microdilution method. It is filed as functional. The gist of the method: as §2
The test system of series [14] is Klebsiella pneumoniae. Kind of series: Antibacterial activity against Klebsiella pneumoniae ATCC 700603 by microdilution method. It is filed as functional. The gist of the method:
as §2

Series [15] in a line: Cytotoxicity against mouse J774 cells assessed as cell viability at 10 uM after 24 hrs by MTT assay relative to control. It is filed as toxicity, cell-based. The note with it: J774 cells, read-out: Activity. The gist of the method: (§3)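 Murine J774 macrophages exposed 24 h to 10 or 30 μM compound, then 1 h with 0.2 mg/mL MTT; reaction stopped with DMSO, OD read at 570 nm as metabolic-activity viability. Number of independent experiments given per value.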

Series [16] can be described thus: Cytotoxicity against mouse J774 cells assessed as cell viability at 30 uM after 24 hrs by MTT assay relative to control. In kind it is toxicity, cell-based. As to conditions: J774 cells, read-out: Activity. The gist of the method: as §3
(Formazan colour is commonly taken as a measure of viable cells.)

Series [17] has as its system Escherichia coli. Kind of series: microbe, parasite or virus in culture. The note with it: ATCC 25922.
Series [18] relates to Pseudomonas aeruginosa. Description: Induction of inner membrane permeabilization of Pseudomonas aeruginosa ATCC 27853 at 150 uM after 15 mins by propidium iodide staining-based fluorescence assay relative to control. In kind it is functional.

Values after ≈ are worked out from the molar mass of the structure shown.

On to `C[C@@H](O)[C@H]1C(=O)N2C(C(=O)O)=C(SCCNC=N)C[C@H]12` [IMIPENEM ANHYDROUS], for which, in series [1], the Activity was found to be 0%.
`CCCCCCCCCO[C@@H]1[C@@H](N)[C@@H](O[C@H]2[C@H](O)[C@@H](O)[C@H](N)C[C@@H]2N)O[C@H](CN)[C@H]1OCCCCCCCCC` had an Activity in series [2] of 25%. The MIC in [3] was 4 µg/mL (≈ 6.96 µM); in [4], 2 µg/mL (≈ 3.48 µM); in [5] it was 4 µg/mL (≈ 6.96 µM); in [6], 8 to 16 µg/mL (≈ 13.9 to 27.8 µM); in series [7], 8 to 16 µg/mL (≈ 13.9 to 27.8 µM); in series [8], 8 to 16 µg/mL (≈ 13.9 to 27.8 µM). In addition, the MIC is 8 to 16 µg/mL (≈ 13.9 to 27.8 µM) in [9]; 2 to 4 µg/mL (≈ 3.48 to 6.96 µM) in series [10]; 32 µg/mL (≈ 55.7 µM) in series [11]; 2 to 4 µg/mL (≈ 3.48 to 6.96 µM) in series [12]; 4 to 8 µg/mL (≈ 6.96 to 13.9 µM) in [13]; 16 to 32 µg/mL (≈ 27.8 to 55.7 µM) in [14]. Further, in [17], the MIC is 4 to 8 µg/mL (≈ 6.96 to 13.9 µM). Also, the viability at 24 h, 10 µM in [15] was determined as 82.7%. In addition, in series [16], the viability at 24 h, 30 µM is 48.6%.
For `NCC[C@H](O)C(=O)N[C@@H]1C[C@H](N)[C@@H](O[C@H]2O[C@H](CN)[C@@H](O)[C@H](O)[C@H]2O)[C@H](O)[C@H]1O[C@H]1O[C@H](CO)[C@@H](O)[C@H](N)[C@H]1O` [AMIKACIN], the MIC was 4 µg/mL (≈ 6.83 µM) in [3]; 2 µg/mL (≈ 3.42 µM) in series [4]; 8 to 16 µg/mL (≈ 13.7 to 27.3 µM) in series [5]; 2 to 4 µg/mL (≈ 3.42 to 6.83 µM) in series [6]; 8 µg/mL (≈ 13.7 µM) in series [7]; 8 µg/mL (≈ 13.7 µM) in series [8]. In addition, the MIC in series [9] is 1 µg/mL (≈ 1.71 µM); in series [10] it was < 0.25 µg/mL; in [11], 128 µg/mL (≈ 219 µM); in series [12], 64 µg/mL (≈ 109 µM); in series [13] it was 2 µg/mL (≈ 3.42 µM); in [14], 1 µg/mL (≈ 1.71 µM). In [17], the MIC was found to be 4 µg/mL (≈ 6.83 µM). Besides, the viability at 24 h, 10 µM in series [15] amounted to 81.2%. In addition, the viability at 24 h, 30 µM in [16] stood at 92%.
In series [18], Hexadecyltrimethylammonium bromide showed an Activity of 100%.
For the compound `NC[C@H]1O[C@H](O[C@H]2[C@H](O)[C@@H](O)[C@H](N)C[C@@H]2N)[C@H](N)[C@@H](O)[C@@H]1O` [NEAMINE], the MIC was 16 to 32 µg/mL (≈ 49.6 to 99.3 µM) in [3]; 8 µg/mL (≈ 24.8 µM) in series [4]; > 128 µg/mL in [5]; > 128 µg/mL in [6]; > 128 µg/mL in [7]; > 128 µg/mL in series [8]. Further, the MIC is 64 µg/mL (≈ 199 µM) in series [9]; 0.5 µg/mL (≈ 1.55 µM) in series [10]; > 128 µg/mL in series [11]; > 128 µg/mL in series [12]; 32 µg/mL (≈ 99.3 µM) in series [13]; 32 µg/mL (≈ 99.3 µM) in series [14]. Further, the MIC in [17] turned out to be 32 µg/mL (≈ 99.3 µM). Also, the viability at 24 h, 10 µM in [15] amounted to 94.8%. Moreover, the viability at 24 h, 30 µM in series [16] came out at 84.4%.
With `C=CCO[C@H]1O[C@H](CN)[C@@H](OCCCCCCCCC)[C@H](OCCCCCCCCC)[C@H]1N`, the MIC in series [3] is 4 µg/mL (≈ 8.5 µM); in series [4] it was 4 µg/mL (≈ 8.5 µM); in series [5], 4 µg/mL (≈ 8.5 µM); in series [6], > 128 µg/mL; in [7], > 128 µg/mL; in [8], > 128 µg/mL. Moreover, the MIC in series [9] is > 128 µg/mL; in series [10] it was 4 to 8 µg/mL (≈ 8.5 to 17 µM); in [11] it was 32 µg/mL (≈ 68 µM); in series [12] it was > 128 µg/mL; in series [13], > 128 µg/mL; in [14], 128 µg/mL (≈ 272 µM). Moreover, in series [17], the MIC was in the range of 32 to 64 µg/mL (≈ 68 to 136 µM). For the same compound, the viability at 24 h, 10 µM in series [15] is 91.4%. Further, the viability at 24 h, 30 µM in series [16] came out at 6.6%.
Regarding `CCCCCCCCCO[C@@H]1[C@@H](N)[C@@H](OCC(O)CNCCO)O[C@H](CN)[C@H]1OCCCCCCCCC` (mixture of isomers), the MIC in series [3] was 4 µg/mL; in [4], 1 to 2 µg/mL; in [5], 1 to 2 µg/mL; in series [6], 8 µg/mL; in series [7], 8 µg/mL; in [8], 8 µg/mL. Besides, the MIC was 8 µg/mL in series [9]; 2 µg/mL in series [10]; 4 to 8 µg/mL in series [11]; 8 µg/mL in [12]; 4 to 8 µg/mL in series [13]; 8 µg/mL in series [14]. The MIC in series [17] was 4 to 8 µg/mL. In addition, the viability at 24 h, 10 µM in [15] came out at 99.1%. Besides, the viability at 24 h, 30 µM in [16] was 10.1%.

These data come from ChEMBL document CHEMBL3860087, “New Broad-Spectrum Antibacterial Amphiphilic Aminoglycosides Active against Resistant Bacteria: From Neamine Derivatives to Smaller Neosamine Analogues” (J Med Chem, 2016).
